One may read the viability as a read-out of living cells in per cent, often relative to untreated cells. By inhibition is commonly meant the drop in the measured response relative to a control, in per cent.

Activity calls are given as the source filed them.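 How the source made its calls, unless noted: active means viability at or below 30% in both replicate assays; inconclusive means viability at or below 30% in just one of the two assays; inactive means the rest.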

Results on 14 molecules are retold here after PubChem BioAssay.

Experiment [1] is described as follows: Her2 expression decrease, cell viability multiplex – SKBR3 breast tumor cells, AlphaScreen, ATP viability, primary screen (AID 461;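 active means Her2 level under about 52% in both replicate screens, with viability over 70% of control, limit read from the data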;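 on Her2 level: lower value means less Her2 protein in the cells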;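 on viability: percent of carrier control wells set as 100% viability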). The following applies: SKBR3 Her2 protein level, 18-24 h, measured here: SKBR3 viability, ATP luminescence, at 10 µM. (In general: Alpha assays give light when donor and acceptor beads are brought close together.)
For experiment [2], the target named is Receptor tyrosine-protein kinase erbB-2 (Homo sapiens) (UniProt P04626). Described as above. The following applies: 18-24 h, at 10 µM, stronger effect = lower value.
Chain of Receptor tyrosine-protein kinase erbB-2 (Homo sapiens) (P04626 whole entry, looked up): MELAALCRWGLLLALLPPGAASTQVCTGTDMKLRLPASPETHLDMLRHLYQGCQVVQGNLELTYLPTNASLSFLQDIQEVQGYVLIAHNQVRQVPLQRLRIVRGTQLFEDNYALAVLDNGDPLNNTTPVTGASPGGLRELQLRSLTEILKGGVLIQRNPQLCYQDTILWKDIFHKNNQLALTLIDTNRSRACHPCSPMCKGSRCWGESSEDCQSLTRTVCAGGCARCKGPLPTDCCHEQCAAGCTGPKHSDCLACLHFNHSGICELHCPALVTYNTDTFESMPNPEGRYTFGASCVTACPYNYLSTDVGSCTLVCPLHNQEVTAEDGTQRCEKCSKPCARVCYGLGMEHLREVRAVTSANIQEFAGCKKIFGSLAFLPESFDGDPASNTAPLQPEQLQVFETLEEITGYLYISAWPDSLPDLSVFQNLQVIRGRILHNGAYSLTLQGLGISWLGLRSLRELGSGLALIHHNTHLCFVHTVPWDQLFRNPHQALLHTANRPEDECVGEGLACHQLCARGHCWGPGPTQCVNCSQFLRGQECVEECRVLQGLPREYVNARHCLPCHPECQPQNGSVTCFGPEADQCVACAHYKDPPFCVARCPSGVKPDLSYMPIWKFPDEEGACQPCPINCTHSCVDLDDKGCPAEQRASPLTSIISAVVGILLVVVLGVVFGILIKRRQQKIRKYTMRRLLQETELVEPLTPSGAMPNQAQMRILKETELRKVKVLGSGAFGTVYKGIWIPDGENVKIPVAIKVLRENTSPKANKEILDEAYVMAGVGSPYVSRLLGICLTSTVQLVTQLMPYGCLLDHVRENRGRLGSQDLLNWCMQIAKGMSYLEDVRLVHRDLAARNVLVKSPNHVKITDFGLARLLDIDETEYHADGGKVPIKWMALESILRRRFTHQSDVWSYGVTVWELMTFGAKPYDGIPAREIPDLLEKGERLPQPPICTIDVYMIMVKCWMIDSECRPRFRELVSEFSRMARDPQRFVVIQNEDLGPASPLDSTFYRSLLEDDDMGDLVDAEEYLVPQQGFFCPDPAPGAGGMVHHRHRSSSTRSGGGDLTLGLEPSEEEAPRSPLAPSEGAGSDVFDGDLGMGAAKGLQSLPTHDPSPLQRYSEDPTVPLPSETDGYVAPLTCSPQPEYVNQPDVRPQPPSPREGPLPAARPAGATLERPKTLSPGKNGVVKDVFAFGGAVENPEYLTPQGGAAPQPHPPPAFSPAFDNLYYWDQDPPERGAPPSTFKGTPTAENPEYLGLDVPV
Experiment [3] can be described thus: reduced viability of SK-BR-3 breast cancer cells – cell-based, 24 h, human, pilot screen (AID 572;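 active means viability at or below 10% of carrier control in both of two separate runs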;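 further: compound exposure lasted between 18 and 24 h rather than exactly 24 h; 100% = carrier-treated control wells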). As to conditions: SK-BR-3 viability, CellTiter-Glo luminescence, at 10 µM, stronger effect = lower value. (In general: ATP-based viability assays read luminescence as a measure of living cells.)
Experiment [4] can be described thus: HUVEC growth inhibition – cell-based, human, primary screen (AID 575).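 Further: 100% = median of untreated cell wells with 0.1% DMSO on each plate.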 The following applies: HUVEC proliferation, CellTiter-Glo luminescence, 72 h; at 10 µM; stronger effect = lower value. The method, boiled down:
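System: primary human umbilical vein endothelial cells; Quantity: 1250 endothelial cells in each well; Buffer or medium: supplemented EBM, 2% fetal bovine serum; Doses: one dose, 10 µM final, 0.1% DMSO; Incubation: 72 h compound incubation; Technique: ATP-based CellTiter-Glo luminescent read; Evaluation: percent of median DMSO-control luminescence; Controls: vehicle and MePR control wells.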

The nature of experiment [5]: H69AR cell proliferation blockers – human, duplicate replicates, primary screen (AID 580;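 active means viability at or under a set limit in both replicates, limit being median viability minus 3 SD, cut at about 48% in these data, passing the limit was not always enough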;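 further: 100% = mean luminescence of untreated wells and 0% = no signal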). The following applies: H69AR lung tumor cells viability, ATP luminescence, 72 h; at 10 µM; stronger effect = lower value.
Experiment [6] is described as follows: MRP1 drug-resistance reversers in H69AR cells – cell-based, doxorubicin co-treatment, pilot screen (AID 601;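 active means viability loss from added drug above about 55%, and viability with drug at most 40%, in both replicates, limit read from the data, passing the limit was not always enough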). The following applies: CellTiter-Glo, 72 h, at 10 µM; for differential viability (reversal): stronger effect = higher value.
Experiment [7] is described as follows: yeast transport mutant growth inhibition pilot in 384-well plates, post-Golgi transport modulator project (AID 636; in the data active means inhibition above about 31%). The following applies: absorbance 615 nm, about 18 h, stronger effect = higher value.
Experiment [8] in a line: growth suppression of yeast trafficking mutant, preliminary HTS, modulators of trafficking downstream of Golgi apparatus project, 1536-format plate, OD 615 nm (AID 637; in the data active means inhibition above about 30%). The following applies: yeast transport mutant growth, absorbance 615 nm, 18 h; stronger effect = higher value.
Where [9] appears, read: H69AR cells + 2 uM doxorubicin, measured here: viability with 2 uM doxorubicin, stronger effect = lower value.
Where [10] appears, read: H69AR cells, compound alone cytotoxicity.

Consider `C=CCn1c(SCC2=C(C(=O)OCC)C(C)NC(=O)N2)nnc1C1CCCCC1` (stereo not given), for which the viability is 100% in experiment [1]; 100% (inactive) in experiment [3]; 83.6% (inactive) in experiment [4]; 91.5% (inactive) in experiment [5]; 96.2% in experiment [6] (setting [9]); 91.5% in experiment [6] (setting [10]). The Her2 level in experiment [2] was 105% (inactive). Also, the differential viability (reversal) in experiment [6] (H69AR cells + 2 uM doxorubicin) is -4.74% (inactive). The inhibition in experiment [7] was -5.06% (inactive); in experiment [8], -0.98% (inactive).

Take `Cc1cc2c(c(=O)o1)C(Cc1ccccc1)C(C#N)=C(N)O2` (stereo not given): the viability in experiment [1] is 94%; in experiment [3] it was 94% (inactive); in experiment [4], 87.2% (inactive); in experiment [5], 98.7% (inactive); in experiment [6] (setting [9]) it was 77.2%; in experiment [6] (setting [10]) it was 98.7%. Besides, the Her2 level in experiment [2] is 96% (inactive). In addition, in experiment [6] (H69AR cells + 2 uM doxorubicin), the differential viability (reversal) was 21.6% (inactive). Besides, the inhibition is 1.45% (inactive) in experiment [7] and 1.8% (inactive) in experiment [8].

As to `O=c1c2c3c(sc2nc2sc(C4CC4)nn12)CCCC3`, the viability is 110% in experiment [1]; 110% (inactive) in experiment [3]; 82.7% (inactive) in experiment [4]; 79.7% (inactive) in experiment [5]; 87.2% in experiment [6] (setting [9]); 79.7% in experiment [6] (setting [10]). The Her2 level in experiment [2] was 92.5% (inactive). Further, the differential viability (reversal) in experiment [6] (H69AR cells + 2 uM doxorubicin) was -7.56% (inactive). In addition, the figures for the inhibition in experiment [7] and in experiment [8] were -0.39% (inactive) and 20.7% (inactive), respectively.

Consider `NC(=O)C1(N2CCCCC2)CCN(Cc2ccccc2Cl)CC1`, for which the viability is 102% in experiment [1]; 102% (inactive) in experiment [3]; 87.8% (inactive) in experiment [4]; 83.8% (inactive) in experiment [5]; 80.8% in experiment [6] (setting [9]); 83.8% in experiment [6] (setting [10]). Also, the Her2 level in experiment [2] is 77% (inactive). Further, the differential viability (reversal) in experiment [6] (H69AR cells + 2 uM doxorubicin) was 3.07% (inactive). Besides, the inhibition in experiment [7] was -6.62% (inactive); in experiment [8], -1.17% (inactive).

Turning to `Cn1c2c(c(=O)n(C)c1=O)C(CC(=O)Nc1ccccc1)C(=O)N2` (stereo not given), the viability in experiment [1] is 106%; in experiment [3], 106% (inactive); in experiment [4] it was 106% (inactive); in experiment [5], 108% (inactive); in experiment [6] (setting [9]), 86.4%; in experiment [6] (setting [10]), 108%. Further, the Her2 level in experiment [2] was 78.5% (inactive). In addition, in experiment [6] (H69AR cells + 2 uM doxorubicin), the differential viability (reversal) is 21.8% (inactive). Also, the inhibition in experiment [7] is -2.97% (inactive); in experiment [8] it was 8.57% (inactive).

Take `c1ccc(-c2nnc(OCCN3CCOCC3)c3ccccc23)cc1`: the viability is 112% in experiment [1]; 112% (inactive) in experiment [3]; 87.3% (inactive) in experiment [4]; 84.2% (inactive) in experiment [5]; 89.9% in experiment [6] (setting [9]); 84.2% in experiment [6] (setting [10]). Besides, the Her2 level in experiment [2] was 118% (inactive). Further, the differential viability (reversal) in experiment [6] (H69AR cells + 2 uM doxorubicin) was -5.76% (inactive). The inhibition in experiment [7] is -4.08% (inactive); in experiment [8], 2.62% (inactive).

As to `CCCn1c(=N)n(CC(=O)c2cccs2)c2ccccc21`, the viability was 92% in experiment [1]; 92% (inactive) in experiment [3]; 93.2% (inactive) in experiment [4]; 91% (inactive) in experiment [5]; 92.3% in experiment [6] (setting [9]); 91% in experiment [6] (setting [10]). Moreover, the Her2 level in experiment [2] is 106% (inactive). Moreover, the differential viability (reversal) in experiment [6] (H69AR cells + 2 uM doxorubicin) is -1.29% (inactive). Moreover, the results for the inhibition in experiment [7] and in experiment [8] were -7.33% (inactive) and -4.19% (inactive), respectively.

Turning to `CCn1c(=O)cc(SCC(=O)N2CCN(C3CCCCC3)CC2)c2ccccc21`, the viability is 88.5% in experiment [1]; 88.5% (inactive) in experiment [3]; 79.2% (inactive) in experiment [4]; 83.5% (inactive) in experiment [5]; 76.5% in experiment [6] (setting [9]); 83.5% in experiment [6] (setting [10]). Further, the Her2 level in experiment [2] is 77% (inactive). Also, the differential viability (reversal) in experiment [6] (H69AR cells + 2 uM doxorubicin) is 7.01% (inactive). Besides, the inhibition is -0.92% (inactive) in experiment [7] and 0.18% (inactive) in experiment [8].

For `CN1CC(=O)N(CC(=O)NCCc2ccc(F)cc2)c2ccccc2C1=O`, the viability in experiment [1] is 95%; in experiment [3] it was 95% (inactive); in experiment [4] it was 105% (inactive); in experiment [5], 90% (inactive); in experiment [6] (setting [9]) it was 93.6%; in experiment [6] (setting [10]) it was 90%. In experiment [2], the Her2 level was 90.5% (inactive). In addition, in experiment [6] (H69AR cells + 2 uM doxorubicin), the differential viability (reversal) is -3.62% (inactive). The inhibition in experiment [7] is -6.36% (inactive); in experiment [8], 1.75% (inactive).

For the molecule `CCOC(=O)CC(=O)Nc1c(C)cc(C)cc1C`, the viability was 94.5% in experiment [1]; 94.5% (inactive) in experiment [3]; 85% (inactive) in experiment [4]; 102% (inactive) in experiment [5]; 91.8% in experiment [6] (setting [9]); 102% in experiment [6] (setting [10]). Besides, in experiment [2], the Her2 level was 90.5% (inactive). Moreover, the differential viability (reversal) in experiment [6] (H69AR cells + 2 uM doxorubicin) is 10.3% (inactive). Besides, the inhibition in experiment [7] is 2.57% (inactive); in experiment [8], -2.95% (inactive).

With `COc1cccc(-c2noc(-c3cccs3)n2)c1`, the viability in experiment [1] was 96.5%; in experiment [3], 96.5% (inactive); in experiment [4], 75.1% (inactive); in experiment [5], 81.5% (inactive); in experiment [6] (setting [9]) it was 111%; in experiment [6] (setting [10]) it was 81.5%. The Her2 level in experiment [2] is 87% (inactive). The differential viability (reversal) in experiment [6] (H69AR cells + 2 uM doxorubicin) was -29.2% (inactive). Besides, the inhibition was 2.08% (inactive) in experiment [7] and -4.29% (inactive) in experiment [8].

As for `CCn1nc(CC(=O)Nc2nnc(CC(=O)N3CCCCC3)s2)c2ccccc2c1=O`, the viability was 96% in experiment [1]; 96% (inactive) in experiment [3]; 84.4% (inactive) in experiment [4]; 97.5% (inactive) in experiment [5]; 92.7% in experiment [6] (setting [9]); 97.5% in experiment [6] (setting [10]). Also, the Her2 level in experiment [2] is 102% (inactive). The differential viability (reversal) in experiment [6] (H69AR cells + 2 uM doxorubicin) is 4.77% (inactive). Moreover, the values for the inhibition in experiment [7] and in experiment [8] were -0.52% (inactive) and -4.83% (inactive), respectively.

For `COc1ccccc1NC(=O)CSc1nnnn1-c1ccc2c(c1)OCO2`, the viability is 92% in experiment [1]; 92% (inactive) in experiment [3]; 98.7% (inactive) in experiment [4]; 90.9% (inactive) in experiment [5]; 75.8% in experiment [6] (setting [9]); 90.9% in experiment [6] (setting [10]). Also, the Her2 level in experiment [2] is 84% (inactive). The differential viability (reversal) in experiment [6] (H69AR cells + 2 uM doxorubicin) is 15.1% (inactive). Further, the inhibition is -4.11% (inactive) in experiment [7] and 0% (inactive) in experiment [8].

Turning to `COc1cccc(C2=Nn3c(nnc3-c3ccccc3O)SC2)c1`, the viability in experiment [1] is 100%; in experiment [3] it was 100% (inactive); in experiment [4], 89.4% (inactive); in experiment [5], 67.2% (inactive); in experiment [6] (setting [9]) it was 85.7%; in experiment [6] (setting [10]), 67.2%. In experiment [2], the Her2 level is 61% (inactive). Besides, the differential viability (reversal) in experiment [6] (H69AR cells + 2 uM doxorubicin) is -18.5% (inactive). In addition, the inhibition in experiment [7] is -3.16% (inactive); in experiment [8], -2.83% (inactive).
